Experimental findings from ChEMBL document CHEMBL3526048, “In vitro metabolism of rivoglitazone, a novel peroxisome proliferator-activated receptor γ agonist, in rat, monkey, and human liver microsomes and freshly isolated hepatocytes” (Drug Metab Dispos, 2011) are described below.

Series [1] in a line: Drug metabolism in rat hepatocytes assessed as formation of (2S,3S,4S,5R,6R)-3,4,5-trihydroxy-6-(5-(4-((6-methoxy-1-methyl-1H-benzo[d]imidazol-2-yl)methoxy)benzyl)-2,4-dioxothiazolidin-3-yl)tetrahydro-2H-pyran-2-carboxylic acid at 30 uM after 3 hrs by radio-HPLC/LC-MS/MS analysis in presence of UDPGA and UDPGA/SAM. The series is classed as ADME, cell-based, Hepatocyte.
For series [2], the target named is T1, UDP-glucuronosyltransferase 1A3 (Homo sapiens, UniProt P35503).
T1 sequence (P35503 whole entry): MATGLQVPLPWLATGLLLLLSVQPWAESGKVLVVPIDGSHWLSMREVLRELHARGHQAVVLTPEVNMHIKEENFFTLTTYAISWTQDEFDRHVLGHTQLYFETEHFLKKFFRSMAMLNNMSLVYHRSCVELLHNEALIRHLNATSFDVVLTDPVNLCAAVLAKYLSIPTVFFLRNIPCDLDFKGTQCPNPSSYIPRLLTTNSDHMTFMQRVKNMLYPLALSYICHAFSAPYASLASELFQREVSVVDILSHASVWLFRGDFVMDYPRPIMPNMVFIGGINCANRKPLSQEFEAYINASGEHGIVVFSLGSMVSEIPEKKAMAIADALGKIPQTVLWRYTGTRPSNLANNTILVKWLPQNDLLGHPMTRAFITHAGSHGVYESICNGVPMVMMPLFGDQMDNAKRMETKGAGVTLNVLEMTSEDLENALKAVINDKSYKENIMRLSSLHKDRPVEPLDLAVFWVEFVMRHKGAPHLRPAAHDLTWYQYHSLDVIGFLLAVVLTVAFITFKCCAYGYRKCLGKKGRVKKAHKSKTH
Kind of series: Activity of human UGT1A3 expressed in microsomes isolated from baculovirus infected insect cell assessed as enzyme-mediated 2-hydroxy-3-(4-((6-methoxy-1-methyl-1H-benzo[d]imidazol-2-yl)methoxy)phenyl)propanamide formation at 20 uM after 4 hrs by radio-HPLC/LC-MS/MS analysis in presence of NADPH-generating system and NADPH-generating system/SAM in presence of UDPGA and UDPGA/SAM. It counts as ADME.

Another series has as its target Cytochrome P450 3A5 (Homo sapiens, UniProt P20815). Put plainly: Activity of human CYP3A5 expressed in microsomes isolated from baculovirus infected insect cell assessed as enzyme-mediated 3-(4-((6-methoxy-1-methyl-1H-benzo[d]imidazol-2-yl)methoxy)phenyl)-2-(methylthio)propanamide formation at 20 uM after 2 hrs by radio-HPLC/LC-MS/MS analysis in presence of NADPH-generating system/SAM. It counts as ADME. The method in brief: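 cDNA-expressed human CYP3A5 in baculovirus-insect-cell microsomes (1 mg/ml protein) was incubated with [¹⁴C]rivoglitazone (20 μM) in 50 mM potassium phosphate (pH 7.4) or 100 mM Tris-HCl (pH 7.5). NADPH-generating system: 2 mM NADP⁺, 20 mM glucose 6-phosphate, 2 units/ml G6PDH, 10 mM MgCl₂. Incubation ran 2 h at 37°C with shaking; insect-cell control supersomes served as control. Acetonitrile stop, supernatant concentrated, then radio-HPLC, LC-MS and LC-MS/MS.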

Series [3] has as its target T2, Cytochrome P450 2C8 (Homo sapiens, UniProt P10632).
T2 sequence (P10632 whole entry): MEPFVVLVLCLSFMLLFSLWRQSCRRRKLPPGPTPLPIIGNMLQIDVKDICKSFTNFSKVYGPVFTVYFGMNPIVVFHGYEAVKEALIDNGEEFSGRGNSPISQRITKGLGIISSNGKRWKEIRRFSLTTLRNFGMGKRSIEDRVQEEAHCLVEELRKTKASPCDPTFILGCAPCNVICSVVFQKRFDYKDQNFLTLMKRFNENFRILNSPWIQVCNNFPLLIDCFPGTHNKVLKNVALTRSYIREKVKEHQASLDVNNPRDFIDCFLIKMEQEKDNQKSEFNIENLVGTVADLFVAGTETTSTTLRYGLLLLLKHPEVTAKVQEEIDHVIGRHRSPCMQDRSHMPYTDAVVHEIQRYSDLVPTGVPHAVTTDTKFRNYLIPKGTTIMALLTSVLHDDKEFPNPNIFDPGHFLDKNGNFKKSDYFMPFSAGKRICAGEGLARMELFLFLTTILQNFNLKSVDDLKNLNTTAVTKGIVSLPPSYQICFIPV
Kind of series: Activity of human CYP2C8 expressed in microsomes isolated from baculovirus infected insect cell assessed as enzyme-mediated 2-hydroxy-3-(4-((6-methoxy-1-methyl-1H-benzo[d]imidazol-2-yl)methoxy)phenyl)propanamide formation at 20 uM after 2 hrs by radio-HPLC/LC-MS/MS analysis in presence of NADPH-generating system and NADPH-generating system/SAM. It counts as ADME. In a few lines:
(§1)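 Baculovirus/insect-cell microsomes expressing single human CYPs, 1 mg/ml protein, with 50 mM potassium phosphate (pH 7.4) or 100 mM Tris-HCl (pH 7.5). NADPH-generating system: 2 mM NADP⁺, 20 mM glucose 6-phosphate, 2 units/ml G6PDH, 10 mM MgCl₂. [¹⁴C]rivoglitazone at 20 μM, 2 h at 37°C with shaking. Control used insect-cell control supersomes. Stopped with acetonitrile; supernatant concentrated under nitrogen; metabolites analysed by radio-HPLC, LC-MS and LC-MS/MS.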

A further series deals with Cytochrome P450 2C9 (Homo sapiens, UniProt P11712). Put plainly: Activity of human CYP2C9 expressed in microsomes isolated from baculovirus infected insect cell assessed as enzyme-mediated 3-(4-((6-methoxy-1-methyl-1H-benzo[d]imidazol-2-yl)methoxy)phenyl)-2-(methylsulfinyl)propanamide formation at 20 uM after 2 hrs by radio-HPLC/LC-MS/MS analysis in presence of NADPH-generating system/SAM. The series is classed as ADME.

The test system of series [4] is Liver microsome. Put plainly: Drug metabolism in Sprague-Dawley rat liver microsomes assessed as formation of 3-(4-((6-methoxy-1-methyl-1H-benzo[d]imidazol-2-yl)methoxy)phenyl)-2-(methylsulfinyl)propanamide at 20 uM after 2 hrs by radio-HPLC/LC-MS/MS analysis in presence of NADPH-generating system/SAM. The series is classed as ADME. A general note: Liver microsomes are vesicles of endoplasmic reticulum, rich in cytochrome P450 enzymes.

Series [5] has as its system Liver microsome. Kind of series: Drug metabolism in human liver microsomes assessed as formation of 5-(4-((6-methoxy-1H-benzo[d]imidazol-2-yl)methoxy)benzyl)thiazolidine-2,4-dione at 20 uM after 2 hrs by radio-HPLC/LC-MS/MS analysis in presence of NADPH-generating system and NADPH-generating system/SAM. The series is classed as ADME.
For series [6], the target named is T2, Cytochrome P450 2C8. Kind of series: Activity of human CYP2C8 expressed in microsomes isolated from baculovirus infected insect cell assessed as enzyme-mediated 2-mercapto-3-(4-((6-methoxy-1-methyl-1H-benzo[d]imidazol-2-yl)methoxy)phenyl)propanoic acid formation at 20 uM after 2 hrs by radio-HPLC/LC-MS/MS analysis in presence of NADPH-generating system. The series is classed as ADME. The method in brief: as §1

Series [7] has as its target T1, UDP-glucuronosyltransferase 1A3. Put plainly: Activity of human UGT1A3 expressed in microsomes isolated from baculovirus infected insect cell assessed as enzyme-mediated 5-hydroxy-5-(4-((6-methoxy-1-methyl-1H-benzo[d]imidazol-2-yl)methoxy)benzyl)thiazolidine-2,4-dione formation at 20 uM after 4 hrs by radio-HPLC/LC-MS/MS analysis in presence of NADPH-generating system and NADPH-generating system/SAM in presence of UDPGA and UDPGA/SAM. It counts as ADME.

Sequence of Cytochrome P450 3A5 (P20815 whole entry): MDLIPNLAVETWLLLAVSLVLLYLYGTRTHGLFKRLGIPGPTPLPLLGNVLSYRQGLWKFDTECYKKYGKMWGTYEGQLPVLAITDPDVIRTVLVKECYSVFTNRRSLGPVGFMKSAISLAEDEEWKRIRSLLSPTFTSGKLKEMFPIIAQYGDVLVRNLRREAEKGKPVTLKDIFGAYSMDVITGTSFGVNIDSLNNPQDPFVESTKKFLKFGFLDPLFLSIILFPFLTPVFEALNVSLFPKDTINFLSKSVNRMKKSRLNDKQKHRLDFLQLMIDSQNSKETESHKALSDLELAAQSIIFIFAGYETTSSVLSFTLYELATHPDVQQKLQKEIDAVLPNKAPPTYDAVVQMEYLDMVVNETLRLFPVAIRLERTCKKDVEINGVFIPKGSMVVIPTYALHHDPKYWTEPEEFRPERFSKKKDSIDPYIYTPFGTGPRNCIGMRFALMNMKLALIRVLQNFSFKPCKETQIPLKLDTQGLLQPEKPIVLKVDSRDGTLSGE
Sequence of Cytochrome P450 2C9 (P11712 whole entry): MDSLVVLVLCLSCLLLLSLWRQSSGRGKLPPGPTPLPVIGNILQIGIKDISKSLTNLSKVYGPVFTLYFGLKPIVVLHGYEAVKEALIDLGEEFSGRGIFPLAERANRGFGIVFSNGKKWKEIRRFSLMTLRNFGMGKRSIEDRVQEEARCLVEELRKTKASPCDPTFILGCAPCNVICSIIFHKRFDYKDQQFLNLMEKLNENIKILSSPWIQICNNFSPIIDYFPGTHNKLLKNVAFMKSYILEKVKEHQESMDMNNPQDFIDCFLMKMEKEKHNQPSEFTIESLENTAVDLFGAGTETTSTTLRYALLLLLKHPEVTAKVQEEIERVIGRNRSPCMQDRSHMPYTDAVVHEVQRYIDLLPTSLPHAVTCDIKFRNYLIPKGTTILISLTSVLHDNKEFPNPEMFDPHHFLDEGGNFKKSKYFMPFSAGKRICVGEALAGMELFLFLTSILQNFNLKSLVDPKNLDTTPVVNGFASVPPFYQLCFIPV

For the compound `COc1ccc2nc(COc3ccc(C[14CH]4SC(=O)NC4=O)cc3)n(C)c2c1.Cl` (racemic), the Drug metabolism entry in series [1] is reported as “metabolite_detected”; in series [2], “metabolite_not_detected”; on Cytochrome P450 3A5, “metabolite_not_detected”; at Cytochrome P450 2C8 [3], “metabolite_detected”; at Cytochrome P450 2C9 it was “metabolite_not_detected”; with Liver microsome [4], “metabolite_detected”. For the same compound, the Drug metabolism entry is on record as “metabolite_detected” in the series on Liver microsome [5], “metabolite_detected” at Cytochrome P450 2C8 [6] and “metabolite_not_detected” in [7].
